How the values were obtained:
[1] = tested on: Human immunodeficiency virus; experiment: Antiviral activity against HIV with reverse transcriptase L100I/K103N double mutant assessed as inhibition of viral replication; assay type: functional, organism-based; details: Human immunodeficiency virus 1
[2] = Clearance in rhesus monkey at 1 mg/kg, iv; assay type: ADME, organism-based, Macaca mulatta; design: dose 1 mg/kg, route intravenous; details: in vivo
[3] = tested on: Human immunodeficiency virus; experiment: Antiviral activity against HIV with reverse transcriptase K101E/Y181C/G190A mutant assessed as inhibition of viral replication relative to wild type; assay type: functional
[4] = Inhibition of RNA-dependent DNA polymerase activity of wild type HIV reverse transcriptase assessed as BrdU incorporation by standard ECL assay; design: species or system Human immunodeficiency virus
Summary of the method: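 Purified recombinant wild-type RT polymerase activity was measured using a 500-nt heteropolymeric RNA template and a biotinylated DNA primer. BrdU incorporation was detected with a ruthenylated anti-BrdU antibody by electrochemiluminescence. Ki is the geometric mean of at least two determinations, each within 25% of the mean.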

[5] = tested on: Human immunodeficiency virus; experiment: Antiviral activity against HIV with reverse transcriptase K103N/Y181C double mutant assessed as inhibition of viral replication relative to wild type; assay type: functional
[6] = tested on: Human immunodeficiency virus; experiment: Antiviral activity against wild type HIV H9-3B infected in human MT2 cells assessed as inhibition of viral replication measuring p24 level after 3 days in presence of 10% fetal bovine serum; assay type: functional; details: Human immunodeficiency virus 1, MT2, Serum; read-out: CIC95
Summary of the method: (§1)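 Multiple-cycle spread assay in MT2 cells with wild-type H9IIIB virus. Cells were infected overnight at moi ≈ 0.01 without compound, washed, then cultured 3 days across varying compound concentrations in RPMI 1640 with 10% FBS or 50% NHS. p24 was measured in supernatants. CIC95 is the lowest concentration inhibiting replication ≥95%, as the geometric mean of ≥2 determinations.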

[7] = tested on: Human immunodeficiency virus; experiment: Antiviral activity against HIV with reverse transcriptase L100I mutant assessed as inhibition of viral replication; assay type: functional, organism-based; details: Human immunodeficiency virus 1
Canis familiaris = experiment: AUC in Beagle dog at 1 mg/kg, po; assay type: ADME, organism-based, Canis lupus familiaris, Plasma; design: dose 1 mg/kg, route oral; details: in vivo
[8] = tested on: Human immunodeficiency virus; experiment: Antiviral activity against HIV with reverse transcriptase K103N/P225H double mutant assessed as inhibition of viral replication relative to wild type; assay type: functional
Rhesus monkey = experiment: AUC in rhesus monkey at 5 mg/kg, po; assay type: ADME, organism-based, Macaca mulatta, Plasma; design: dose 5 mg/kg, route oral; details: in vivo
[9] = tested on: Human immunodeficiency virus; experiment: Antiviral activity against HIV with reverse transcriptase Y181C mutant infected in human MT2 cells assessed as inhibition of viral replication measuring p24 level after 3 days in presence of 10% fetal bovine serum; assay type: functional; details: Human immunodeficiency virus 1, MT2, Serum, 72 h; read-out: CIC95
Summary of the method: (§2)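 Multiple-cycle replication (Spread) assay in MT2 cells with H9IIIB-background mutant virus. Cells were infected overnight at moi ≈ 0.01 without compound, washed, then cultured 3 days across a range of compound concentrations in medium with 10% FBS. p24 was measured in supernatants. CIC95 is the lowest concentration inhibiting replication by ≥95%, reported as the geometric mean of ≥2 determinations.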

[10] = tested on: Human immunodeficiency virus; experiment: Antiviral activity against HIV with reverse transcriptase K103N/G190A double mutant assessed as inhibition of viral replication relative to wild type; assay type: functional
[11] = tested on: Human immunodeficiency virus; experiment: Antiviral activity against wild type HIV H9-3B infected in human MT2 cells assessed as inhibition of viral replication measuring p24 level after 3 days in presence of 50% normal human serum; assay type: functional; details: Human immunodeficiency virus 1, H9-3B, 72 h, read-out: CIC95; summary of the method: as §1
[12] = tested on: Human immunodeficiency virus; experiment: Antiviral activity against HIV with reverse transcriptase K103N mutant infected in human MT2 cells assessed as inhibition of viral replication measuring p24 level after 3 days in presence of 10% fetal bovine serum; assay type: functional; details: Human immunodeficiency virus 1, MT2, Serum, 72 h; read-out: CIC95; summary of the method: as §2
[13] = Volume of distribution in rhesus monkey at 1 mg/kg, iv; assay type: ADME, organism-based, Macaca mulatta; design: dose 1 mg/kg, route intravenous; details: in vivo
[14] = tested on: Human immunodeficiency virus; experiment: Antiviral activity against HIV with reverse transcriptase G190A mutant assessed as inhibition of viral replication; assay type: functional, organism-based; details: Human immunodeficiency virus 1
[15] = tested on: Human immunodeficiency virus; experiment: Antiviral activity against HIV with reverse transcriptase L100I/K103N double mutant assessed as inhibition of viral replication relative to wild type; assay type: functional
[16] = tested on: Human immunodeficiency virus; experiment: Antiviral activity against HIV with reverse transcriptase K103N/Y181C double mutant infected in human MT2 cells assessed as inhibition of viral replication measuring p24 level after 3 days in presence of 10% fetal bovine serum; assay type: functional; details: Human immunodeficiency virus 1, MT2, Serum, 72 h; read-out: CIC95; summary of the method: as §2
[17] = tested on: Human immunodeficiency virus; experiment: Antiviral activity against HIV with reverse transcriptase G190A mutant assessed as inhibition of viral replication relative to wild type; assay type: functional
[18] = tested on: Human immunodeficiency virus; experiment: Antiviral activity against HIV with reverse transcriptase K103N/Y181C/G190A mutant assessed as inhibition of viral replication relative to wild type; assay type: functional
[19] = tested on: Human immunodeficiency virus; experiment: Antiviral activity against HIV with reverse transcriptase K101E/G190A double mutant assessed as inhibition of viral replication relative to wild type; assay type: functional
[20] = tested on: Human immunodeficiency virus; experiment: Antiviral activity against HIV with reverse transcriptase K101E/G190A double mutant assessed as inhibition of viral replication; assay type: functional, organism-based; details: Human immunodeficiency virus 1
[21] = tested on: Human immunodeficiency virus; experiment: Antiviral activity against HIV with reverse transcriptase Y181C mutant assessed as inhibition of viral replication; assay type: functional, organism-based; details: Human immunodeficiency virus 1
[22] = tested on: Human immunodeficiency virus; experiment: Antiviral activity against HIV with reverse transcriptase L100I mutant assessed as inhibition of viral replication relative to wild type; assay type: functional
[23] = tested on: Human immunodeficiency virus; experiment: Antiviral activity against HIV with reverse transcriptase G190S mutant assessed as inhibition of viral replication; assay type: functional, organism-based; details: Human immunodeficiency virus 1
[24] = tested on: Human immunodeficiency virus; experiment: Antiviral activity against HIV with reverse transcriptase K103N mutant assessed as inhibition of viral replication; assay type: functional, organism-based; details: Human immunodeficiency virus 1
[25] = tested on: Human immunodeficiency virus; experiment: Antiviral activity against HIV with reverse transcriptase Y181C/G190A double mutant assessed as inhibition of viral replication; assay type: functional, organism-based; details: Human immunodeficiency virus 1
[26] = tested on: Human immunodeficiency virus; experiment: Antiviral activity against HIV with reverse transcriptase K103N/Y181C double mutant assessed as inhibition of viral replication; assay type: functional, organism-based; details: Human immunodeficiency virus 1
[27] = tested on: Human immunodeficiency virus; experiment: Antiviral activity against HIV with reverse transcriptase K103N mutant assessed as inhibition of viral replication relative to wild type; assay type: functional
[28] = tested on: Human immunodeficiency virus; experiment: Antiviral activity against HIV with reverse transcriptase Y188L mutant assessed as inhibition of viral replication; assay type: functional, organism-based; details: Human immunodeficiency virus 1
[29] = tested on: Human immunodeficiency virus; experiment: Antiviral activity against HIV with reverse transcriptase CNDO mutant assessed as inhibition of viral replication relative to wild type; assay type: functional
[30] = Clearance in Beagle dog at 0.5 mg/kg, iv; assay type: ADME, organism-based, Canis lupus familiaris; design: dose 0.5 mg/kg, route intravenous; details: in vivo
[31] = tested on: Human immunodeficiency virus; experiment: Antiviral activity against HIV with reverse transcriptase Y188L mutant assessed as inhibition of viral replication relative to wild type; assay type: functional
[32] = tested on: Human immunodeficiency virus; experiment: Antiviral activity against HIV with reverse transcriptase K103N/P225H double mutant assessed as inhibition of viral replication; assay type: functional, organism-based; details: Human immunodeficiency virus 1
[33] = tested on: Human immunodeficiency virus; experiment: Antiviral activity against HIV with reverse transcriptase Y181C/G190A double mutant assessed as inhibition of viral replication relative to wild type; assay type: functional
[34] = tested on: Human immunodeficiency virus; experiment: Antiviral activity against HIV with reverse transcriptase MDRC4 mutant assessed as inhibition of viral replication; assay type: functional, organism-based; details: Human immunodeficiency virus 1
[35] = tested on: Human immunodeficiency virus; experiment: Antiviral activity against HIV with reverse transcriptase K103N/G190A double mutant assessed as inhibition of viral replication; assay type: functional, organism-based; details: Human immunodeficiency virus 1
[36] = Half life in Sprague-Dawley rat at 2 mg/kg, iv; assay type: ADME, organism-based; design: dose 2 mg/kg, route intravenous; details: in vivo
[37] = tested on: Human immunodeficiency virus; experiment: Antiviral activity against HIV with reverse transcriptase V106A/G190A/F227L mutant assessed as inhibition of viral replication; assay type: functional, organism-based; details: Human immunodeficiency virus 1
[38] = tested on: Human immunodeficiency virus; experiment: Antiviral activity against HIV with reverse transcriptase K103N/Y181C/G190A mutant assessed as inhibition of viral replication; assay type: functional, organism-based; details: Human immunodeficiency virus 1
[39] = tested on: Human immunodeficiency virus; experiment: Antiviral activity against HIV with reverse transcriptase K101E/Y181C/G190A mutant assessed as inhibition of viral replication; assay type: functional, organism-based; details: Human immunodeficiency virus 1
[40] = tested on: Human immunodeficiency virus; experiment: Antiviral activity against HIV with reverse transcriptase G190S mutant assessed as inhibition of viral replication relative to wild type; assay type: functional
[41] = Volume of distribution in Sprague-Dawley rat at 2 mg/kg, iv; assay type: ADME, organism-based; design: dose 2 mg/kg, route intravenous; details: in vivo
[42] = tested on: Human immunodeficiency virus; experiment: Antiviral activity against HIV with reverse transcriptase Y181C mutant assessed as inhibition of viral replication relative to wild type; assay type: functional
[43] = tested on: Human immunodeficiency virus; experiment: Antiviral activity against HIV with reverse transcriptase MDRC4 mutant assessed as inhibition of viral replication relative to wild type; assay type: functional
[44] = tested on: Human immunodeficiency virus; experiment: Antiviral activity against HIV with reverse transcriptase CNDO mutant assessed as inhibition of viral replication; assay type: functional, organism-based; details: Human immunodeficiency virus 1
[45] = tested on: Human immunodeficiency virus; experiment: Antiviral activity against HIV with reverse transcriptase V106A/G190A/F227L mutant assessed as inhibition of viral replication relative to wild type; assay type: functional
Rattus norvegicus = experiment: AUC in Sprague-Dawley rat at 10 mg/kg, po; assay type: ADME, organism-based, Plasma; design: dose 10 mg/kg, route oral; details: in vivo
[46] = Oral bioavailability in Beagle dog at 1 mg/kg; assay type: ADME, organism-based, Canis lupus familiaris; details: in vivo
[47] = Oral bioavailability in rhesus monkey at 5 mg/kg; details: in vivo
[48] = Half life in Beagle dog at 0.5 mg/kg, iv; assay type: ADME, organism-based, Canis lupus familiaris; design: dose 0.5 mg/kg, route intravenous; details: in vivo
[49] = Volume of distribution in Beagle dog at 0.5 mg/kg, iv; assay type: ADME, organism-based, Canis lupus familiaris; design: dose 0.5 mg/kg, route intravenous; details: in vivo
[50] = Clearance in Sprague-Dawley rat at 2 mg/kg, iv; assay type: ADME, organism-based; design: dose 2 mg/kg, route intravenous; details: in vivo
[51] = Half life in rhesus monkey at 1 mg/kg, iv; assay type: ADME, organism-based, Macaca mulatta; design: dose 1 mg/kg, route intravenous; details: in vivo

N#Cc1cc(Cl)cc(Oc2cc(OCc3n[nH]c4nc(N)ccc34)ccc2Cl)c1
IC50 [1]: 34.8 nM | clearance [2]: 16 mL/min/kg | fold change (FC) [3]: 21.07 | Ki [4]: 0.2 nM | fold change (FC) [5]: 55.5 | IC95 [6]: 5 nM | IC50 [7]: 1.3 nM | AUC (Canis familiaris): 31 µM | fold change (FC) [8]: 1.57 | AUC (Rhesus monkey): 0.3 µM | IC95 [9]: 27 nM | fold change (FC) [10]: 5.14 | IC95 [11]: 26 nM | IC95 [12]: 11 nM | Vd [13]: 1.9 L/kg | IC50 [14]: 2.9 nM | fold change (FC) [15]: 24.86 | IC95 [16]: 101 nM | fold change (FC) [17]: 2.07 | fold change (FC) [18]: 78.93 | fold change (FC) [19]: 4.93 | IC50 [20]: 6.9 nM | IC50 [21]: 4.8 nM | fold change (FC) [22]: 0.93 | IC50 [23]: 12.3 nM | IC50 [24]: 2.6 nM | IC50 [25]: 11.6 nM | IC50 [26]: 77.7 nM | fold change (FC) [27]: 1.86 | IC50 [28]: 881 nM | fold change (FC) [29]: 1 | clearance [30]: 5.8 mL/min/kg | fold change (FC) [31]: 629.07 | IC50 [32]: 2.2 nM | fold change (FC) [33]: 8.29 | IC50 [34]: 9 nM | IC50 [35]: 7.2 nM | half-life [36]: 3.5 h | IC50 [37]: > 1000 nM | IC50 [38]: 110 nM | IC50 [39]: 29.5 nM | fold change (FC) [40]: 8.79 | Vd [41]: 2 L/kg | fold change (FC) [42]: 3.43 | fold change (FC) [43]: 6.43 | IC50 [44]: 1.4 nM | fold change (FC) [45]: >714 | AUC (Rattus norvegicus): 23 µM | bioavailability [46]: 47% | bioavailability [47]: 1% | half-life [48]: 3.9 h | Vd [49]: 1.7 L/kg | clearance [50]: 9 mL/min/kg | half-life [51]: 2.1 h
